Source: PubChem
T cell modulator: modulates CD8 T cell binding to vesicles; 2C CD8+ T cell-vesicle binding, flow cytometry; hits give low values; response (vesicle binding), % at 7 µM; 330,000 compounds, 0.068% hits; AID 2052;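 active = response, share of CD8 T cells binding vesicles, and their 90th percentile fluorescence all below set limits, cut at about 80% in these data, passing the limit was not always enough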;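 also: values below 100% mean blocked vesicle binding to the CD8+ T cells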
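material = purified 2C TCR transgenic mouse naive CD8+ T cells | controls = Unloaded micro-vesicles (low), QL9 vesicles with 0.7% DMSO (high) | detection = cytometric PE anti-B7-1 and Alexa647 anti-CD8 signals after 1% paraformaldehyde fixation | incubation = binding step 1.5 h, 37 °C, antibody labelling 20 min, ice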
HIF activator: HIF pathway transcriptional activation. U2OS HRE-luciferase reporter, luminescence; normalized: DMSO 0%, desferrioxamine 100%. activation, % at 7.5 µM (by protocol). 300,000 compounds, 0.32% hits. AID 1910;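 active = mean activation of at least 10% of the iron chelator positive control signal, with at least half of replicates also reaching 10%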
GASC-1 inh: blocks human GASC-1 demethylase activity; GST-JMJD2C(1-420) H3K9me3 demethylation, DELFIA europium; 330,000 compounds, 0.069% hits; inhibition, % at 2.35 µM;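 active = more than half of a compound's replicate wells show inhibition beyond 50%, single wells judged on their own value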;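 also: signal counts dimethyl H3K9 product captured on neutravidin plate; 0% = median of DMSO wells and 100% = 0.3 times that DMSO median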
Target sequence (Q9H3R0 1-420 limits assumed): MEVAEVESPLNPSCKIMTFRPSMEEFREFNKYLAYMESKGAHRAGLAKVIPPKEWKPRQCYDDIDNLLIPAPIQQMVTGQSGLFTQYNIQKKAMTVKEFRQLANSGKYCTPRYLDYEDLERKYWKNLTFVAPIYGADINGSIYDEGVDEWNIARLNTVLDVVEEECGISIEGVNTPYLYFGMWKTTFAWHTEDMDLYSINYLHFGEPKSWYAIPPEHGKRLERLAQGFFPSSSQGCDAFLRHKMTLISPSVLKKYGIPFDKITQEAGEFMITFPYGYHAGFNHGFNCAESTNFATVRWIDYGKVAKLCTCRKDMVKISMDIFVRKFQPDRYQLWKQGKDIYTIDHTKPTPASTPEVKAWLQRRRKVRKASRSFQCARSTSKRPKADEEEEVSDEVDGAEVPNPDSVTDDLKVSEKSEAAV
Mot1-301 SUMO: inhibitors of SUMOylation pathway: yeast Mot1-301 growth rescue; S. cerevisiae Mot1-301 growth rescue, ATP luminescence, 38.5C; percent above DMSO median, 100 means doubled; 320,000 compounds, 1% hits; AID 2716; growth rescue, % at 18.8 µM;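 active = every valid replicate shows activation above 250% relative to neutral control wells; inactive = the rest, any valid replicate at or below 250%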;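 also: OY570 slx delta 5 strain wells were the positive control but not used for scaling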
Starred values were filed as active, the others as inactive; i = inactive; x = no result given; + = active, no number. Compounds with a hit are over-represented: about 1.4% of the library has one in this group of screens.

SMILES | T cell modulator | HIF activator | GASC-1 inh | Mot1-301 SUMO
O=C(CCN1C(=O)/C(=C/c2ccccc2F)SC1=S)NC1C=CS(=O)(=O)C1 (centres undefined) | 234 | 0 | -1 | 84
C#CCOc1ccc(/C=N/NC(=O)c2cccnc2)cc1OCC | 271 | 0 | -4 | -14
O=C(COc1ccccc1)NCC(c1ccco1)N1CCCCC1 (centres undefined) | 178 | 0 | -18 | -4
Nc1ccccc1NC(=O)c1ccccc1 | 472 | 25* | -7 | 143
CCN(CC)CCNC(=O)c1cc(Nc2ccc(OC)c(OC)c2)nc2ccccc12 | 486 | 0 | 9 | 7
COc1ccc2nc(NC(=O)CSc3nccc(C)n3)sc2c1 | 126 | 39* | 3 | -13
CC(C)CNC(=O)C(=O)NCc1ccccn1 | 383 | 0 | -13 | 315*
Fc1ccccc1CNc1ccc(Cl)cc1 | i | 1 | 6 | 205
CN1CCN(c2nc3ccccn3c(=O)c2/C=C(\C#N)S(=O)(=O)c2ccc(Cl)cc2)CC1 | 893 | 0 | 90* | -10
Cc1ccc(-c2csc3nc4cc(C(=O)NC5CCC(O)CC5)ccc4c(=O)n23)cc1 (centres undefined) | 393 | 0 | 67* | -10
COc1ccccc1OCCn1c(=O)n(C)c2ccccc21 | 142 | 0 | 5 | 345*
Cn1nc(C(=O)NCCCN2CCCCC2)c2c1-c1ccccc1S(=O)(=O)C2 | 544 | 19* | 4 | -12
FC(F)Oc1ccc(NC(=S)Nc2ccc3cn[nH]c3c2)cc1 | 0 | 9.8* | -4 | -24
Cc1cc(C)c(CSc2nnnn2-c2ccc(C(=O)O)cc2)c(C)c1 | 4 | -2 | 4 | 581*
COC(=O)C(Cc1ccccc1)NCC(=O)Nc1cccc(Cl)c1C (centres undefined) | 72 | 0 | 1 | 7
O=C(Cn1c2[n+](c3ccc(C(F)(F)F)cc31)CCCCC2)Nc1ccc(Br)cc1 | 291 | 0 | -22 | -12
CC(C)=CCN1CCN(Cc2cc(CC(C)C)n[nH]2)CC1CCO (centres undefined) | 369 | 0 | -27 | -1
CCOCCCNC(=O)C(c1ccc(OC)cc1)N(Cc1cccs1)C(=O)CNC(C)=O (centres undefined) | 210 | 0 | 29 | 5
COC(=O)N/N=C/c1cc(N=Nc2ccccc2Cl)ccc1O | 334 | 0 | 10 | 113
CC(=O)N1CCC[C@H]1C(=O)O | 193 | 0 | 3 | 5
C[C@H](CO)N1C[C@H](C)[C@@H](CN(C)Cc2ccc3c(c2)OCO3)Oc2ccc(NC(=O)Cn3cnnn3)cc2C1=O | 172 | x | 61* | -4
O=C(COC(=O)Cc1ccc(S(=O)(=O)N2CCCCC2)s1)Nc1ccc2c(c1)OCO2 | 461 | 25* | -15 | -7
COc1cccc(/C=C/C(=O)OCC(=O)Nc2nnc(-c3ccccc3)o2)c1 | 519 | -13 | -5 | 5
Cc1ccc(-c2nn(-c3ccccc3)cc2/C=N/NC(=O)c2ccc(Br)o2)cc1 | 250 | 4 | 13 | 24
Cc1cc(C)c(S(=O)(=O)NC2CC(C)(C)NC(C)(C)C2)cc1C | 310 | -4 | 0 | -10
SMILES | T cell modulator | HIF activator | GASC-1 inh | Mot1-301 SUMO
CC1CN(CC(O)COCc2ccc3c(c2)OCO3)CC(C)O1 (centres undefined) | 526 | 0 | -5 | -6
CCOC(=O)C1CCCN(Cc2nc(CC3CC3)no2)C1 (centres undefined) | 198 | 0 | 2 | +
COc1ccc2nc(NC(=O)CSc3nc(C)cc(=O)[nH]3)sc2c1 | 599 | 1 | 2 | 4
Cc1ccc([C@H]2C(C(=O)O)=CC[C@@H](c3ccc(Cl)cc3)N2S(=O)(=O)c2ccccc2C)cc1 | 280 | x | 11 | 341*
Cc1onc(-c2c(Cl)cccc2Cl)c1NC(=O)NNc1ccccc1 | i | 0 | 8 | -5
O/N=C1/C2C3CC4C5C3C1C5C1(OCCO1)C42 (centres undefined) | 329 | 61* | -1 | -3
Cc1ccc(-n2nnc3c(=O)n(Cc4cccc(C)c4)cnc32)cc1 | 256 | 0 | -8 | 405*
CCOc1cc(/C=N/NC(=O)c2cccnc2)ccc1OCc1ccc(C(=O)OC)o1 | 395 | 14* | -4 | -16
O=C1CN(S(=O)(=O)c2cccc(Br)c2)CCN1 | 637 | x | -9 | -2
CC(=O)C1C(c2ccc([N+](=O)[O-])cc2)c2c(noc2C)CC1(C)O (centres undefined) | 97 | 0 | -1 | 16
